In ChEMBL document CHEMBL1124934, “Synthesis and structure-activity relationships of dynorphin A-(1-8) amide analogues” (J Med Chem, 1990):
Square brackets hold non-standard residues; d marks the D form. Peptide text beside a SMILES is read from it. NMeY = CN[C@@H](Cc1ccc(O)cc1)C(=O)O; NMeF = CN[C@@H](Cc1ccccc1)C(=O)O; Sar = CNCC(=O)O

Columns and labels:
[1] = target: T1, Mu-type opioid receptor (Cavia porcellus, UniProt P97266); test: Evaluated for inhibitory activity against Opioid receptor mu 1 of guinea pig ileum (GPI); assay type: tissue-based
T1 sequence (P97266 whole entry): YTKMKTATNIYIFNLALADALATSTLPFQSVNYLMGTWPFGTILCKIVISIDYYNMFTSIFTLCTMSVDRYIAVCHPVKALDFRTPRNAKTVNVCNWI

[2] = target: Delta-type opioid receptor (Mus musculus, UniProt P32300); test: Evaluated for inhibitory activity against Opioid receptor delta 1 of mouse vas deferens (MVD).; assay type: tissue-based
Chain of Delta-type opioid receptor (P32300 whole entry): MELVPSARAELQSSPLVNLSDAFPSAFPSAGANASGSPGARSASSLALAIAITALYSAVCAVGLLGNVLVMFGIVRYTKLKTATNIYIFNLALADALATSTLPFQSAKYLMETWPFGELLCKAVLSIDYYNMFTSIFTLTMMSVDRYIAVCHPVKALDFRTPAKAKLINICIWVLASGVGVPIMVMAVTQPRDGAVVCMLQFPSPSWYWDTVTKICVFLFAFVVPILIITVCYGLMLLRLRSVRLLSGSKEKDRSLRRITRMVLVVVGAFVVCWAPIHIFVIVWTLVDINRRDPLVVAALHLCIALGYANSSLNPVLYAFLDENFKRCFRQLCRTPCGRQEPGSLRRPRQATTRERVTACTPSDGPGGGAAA

[3] = target: T1, Mu-type opioid receptor; test: Binding affinities against Opioid receptor mu 1 of guinea pig brain membrane using [3H]DAGO as the radioligand using competition binding assays.
In short: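 μ-site competition binding on crude P2 membranes from male Hartley guinea pig brain (1 g original wet weight/20 mL, 50 mM Tris-HCl pH 7.6) with 5 nM [3H]DAGO and varied competitor, 60 min at 25 °C. GF/B filtration (1% polyethylenimine presoaked), six ice-cold buffer rinses, scintillation counting. Nonspecific binding with 10 μM levallorphan. Mean of five or six determinations ± SEM.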

[4] = system: Mus musculus; test: Evaluated for analgesic effect using mouse tail-pinch test after intravenous administration; assay type: functional
In short: (§1)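 Mice, intravenous dosing, tail-pinch analgesia test. Four doses per compound, each dose tested on at least eight animals, giving ED50 in mg/kg.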

[5] = system: Mus musculus; test: Evaluated for analgesic effect using mouse tail-pinch test after intravenous administration; 0.11-0.52; assay type: functional; in short: as §1
[6] = system: Mus musculus; test: Evaluated for analgesic effect using mouse tail-pinch test after intravenous administration; 1.27-3.29; assay type: functional; in short: as §1
[7] = system: Mus musculus; test: Evaluated for analgesic effect using mouse tail-pinch test after intravenous administration; 2.21-9.32; assay type: functional; in short: as §1
[8] = system: Mus musculus; test: Evaluated for analgesic effect using mouse tail-pinch test after intravenous administration; 0.35-1.71; assay type: functional; in short: as §1

Structure (SMILES)	IC50 [1] [nM]	IC50 [2] [nM]	also measured
CN[C@@H](Cc1ccc(O)cc1)C(=O)NCC(=O)NCC(=O)N(C)[C@@H](Cc1ccccc1)C(=O)N[C@@H](CC(C)C)C(=O)N[C@@H](CCCNC(=N)N)C(=O)N[C@@H](CCCNC(=N)N)C(=O)N[C@@H](CC(C)C)C(N)=O (H-[NMeY]GG[NMeF]LRRL-NH2)	26.7	121	–
CN[C@@H](Cc1ccc(O)cc1)C(=O)NCC(=O)NCC(=O)N[C@@H](Cc1ccccc1)C(=O)N[C@@H](CC(C)C)C(=O)N[C@@H](CCCNC(=N)N)C(=O)N(C)[C@@H](CCCNC(=N)N)C(=O)N[C@H](CC(C)C)C(N)=O	0.5	4.8	Ki [3]: 3.34 nM
CN[C@@H](Cc1ccc(O)cc1)C(=O)NCC(=O)NCC(=O)N[C@@H](Cc1ccccc1)C(=O)N[C@@H](CC(C)C)C(=O)N[C@@H](CCCCN=C(N)N)C(=O)N[C@@H](CCCN=C(N)N)C(=O)N[C@H](CC(C)C)C(N)=O	2.6	12	–
CCNC(=O)[C@@H](CC(C)C)NC(=O)[C@H](CCCNC(=N)N)N(C)C(=O)[C@H](CCCNC(=N)N)NC(=O)[C@H](CC(C)C)NC(=O)[C@H](Cc1ccccc1)NC(=O)CNC(=O)CNC(=O)[C@H](Cc1ccc(O)cc1)NC	0.3	7.4	Ki [3]: 4.51 nM
CN[C@@H](Cc1ccc(O)cc1)C(=O)NCC(=O)NNC(=O)N[C@@H](Cc1ccccc1)C(=O)N[C@@H](CC(C)C)C(=O)N[C@@H](CCCNC(=N)N)C(=O)N[C@@H](CCCNC(=N)N)C(=O)N[C@H](CC(C)C)C(N)=O	18.6	62.4	–
CN[C@@H](Cc1ccc(O)cc1)C(=O)NCC(=O)NCC(=O)N[C@@H](Cc1ccccc1)C(=O)N[C@@H](CC(C)C)C(=O)N[C@@H](CCCN=C(N)N)C(=O)N[C@@H](CCCN=C(N)N)C(=O)N[C@@H](CC(C)C)C(N)=O	> 3000	–	–
CN[C@@H](Cc1ccc(O)cc1)C(=O)NCC(=O)NCC(=O)N[C@H](Cc1ccccc1)C(=O)N[C@H](CC(C)C)C(=O)N[C@@H](CCCNC(=N)N)C(=O)N[C@@H](CCCNC(=N)N)C(=O)N[C@@H](CC(C)C)C(N)=O	82	> 1740	ED50 [4]: > 6 mg/kg
CCNC(=O)[C@@H](CC(C)C)NC(=O)[C@H](CCCN=C(N)N)N(C)C(=O)[C@H](CCCN=C(N)N)NC(=O)[C@@H]1CSSC[C@@H](NC(=O)[C@@H](N)Cc2ccc(O)cc2)C(=O)NCC(=O)N[C@@H](Cc2ccccc2)C(=O)N1	–	–	ED50 [5]: 0.22 mg/kg
CC[C@H](C)[C@H](NC(=O)[C@H](CCCNC(=N)N)NC(=O)[C@H](CCCNC(=N)N)NC(=O)[C@H](CC(C)C)NC(=O)[C@H](Cc1ccccc1)NC(=O)CNC(=O)CNC(=O)[C@@H](N)Cc1ccc(O)cc1)C(N)=O	0.2	3	Ki [3]: 7.16 nM
CN[C@@H](Cc1ccc(O)cc1)C(=O)NCC(=O)NCC(=O)N[C@H](Cc1ccccc1)C(=O)N[C@@H](CC(C)C)C(=O)N[C@@H](CCCN=C(N)N)C(=O)N(C)[C@@H](CCCN=C(N)N)C(=O)N[C@@H](CC(C)C)C(N)=O	–	–	ED50 [6]: 2.04 mg/kg
CN[C@@H](Cc1ccc(O)cc1)C(=O)NCC(=O)NCC(=O)N[C@@H](Cc1ccccc1)C(=O)N[C@@H](CC(C)C)C(=O)N(C)[C@@H](CCCN=C(N)N)C(=O)N[C@@H](CCCN=C(N)N)C(=O)N[C@H](CC(C)C)C(N)=O	–	–	ED50 [7]: 4.54 mg/kg
CC(C)C[C@H](NC(=O)[C@H](CCCNC(=N)N)NC(=O)[C@H](CCCNC(=N)N)NC(=O)[C@H](CC(C)C)NC(=O)[C@H](Cc1ccccc1)NC(=O)CNC(=O)CN(C)C(=O)[C@@H](N)Cc1ccc(O)cc1)C(N)=O (H-Y[Sar]GFLRRL-NH2)	897	1770	–
CCNC(=O)[C@@H](CC(C)C)NC(=O)[C@H](CCCNC(=N)N)NC(=O)[C@H](CCCNC(=N)N)NC(=O)[C@H](CC(C)C)NC(=O)[C@H](Cc1ccccc1)NC(=O)CNC(=O)CNC(=O)[C@H](Cc1ccc(O)cc1)NC	0.7	4.6	–
CN[C@@H](Cc1ccc(O)cc1)C(=O)N[C@@H](C)C(=O)NCC(=O)N[C@@H](Cc1ccccc1)C(=O)N[C@@H](CC(C)C)C(=O)N[C@@H](CCCN=C(N)N)C(=O)N[C@@H](CCCN=C(N)N)C(=O)N[C@@H](CC(C)C)C(N)=O (H-[NMeY]AGFLRRL-NH2)	–	–	ED50 [4]: > 5 mg/kg
CCCCCCNC(=O)[C@@H](CC(C)C)NC(=O)[C@H](CCCNC(=N)N)NC(=O)[C@H](CCCNC(=N)N)NC(=O)[C@H](CC(C)C)NC(=O)[C@H](Cc1ccccc1)NC(=O)CNC(=O)CNC(=O)[C@H](Cc1ccc(O)cc1)NC	6.6	22.3	–
CCNC(=O)[C@@H](CC(C)C)NC(=O)[C@H](CCCN=C(N)N)N(C)C(=O)[C@H](CCCN=C(N)N)NC(=O)[C@H](CC(C)C)NC(=O)[C@H](Cc1ccc([N+](=O)[O-])cc1)NC(=O)CNC(=O)CNC(=O)[C@H](Cc1ccc(O)cc1)NC	–	–	ED50 [8]: 0.77 mg/kg
